According to the EternaBench riboswitch data:

System: MS2 coat protein
Experiment: apparent Kd, MS2 coat protein; higher = weaker binding; RNA-MaP array; FMN 200 µM where present
How it was run: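 The apparent Kd is the median of filtered binding-curve fits, one per cluster, to green signal normalised to red-channel RNA signal and control-cluster median Fmax. The clusters were on Illumina sequencing chips, and stalled E. coli RNA polymerase had transcribed the designs on them. Titration used SNAP-549-labelled MS2 coat protein from 0.7 or 1.5 nM, doubling to 3 µM, without and then with constant ligand, in 100 mM Tris-HCl pH 7.5, 80 mM KCl, 4 mM MgCl2, BSA, DTT, yeast tRNA and Tween-20.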

[1] = designed as: OFF switch for flavin mononucleotide, no ligand
[2] = ligand present: flavin mononucleotide, designed as: OFF switch for flavin mononucleotide
[3] = designed as: ON switch for flavin mononucleotide, no ligand
[4] = ligand present: flavin mononucleotide, designed as: ON switch for flavin mononucleotide

“UUGUUGUAUGUAGGAUAUGCGUGUUAUUAUUAUGCAGAAGGACAUGAGGAUCACCCAUGUGUAUUAUUAUUAUAUAUUAUAUAU” was tested. Which “apparent Kd” value [1] did it give?
Its value is 21.5 nM.

And the “apparent Kd” value [2]?
Its value is 19.6 nM.

How did the “apparent Kd” value [1] turn out when “UCCUGAUUGAGAGUUAGGAGUGGUAGAAGGCGACCGGUGCCAGAUGACAUGAGGAUCACCCAUGUCGAGGAUAUACCACAGAAU” was run?
Its value is 8.04 nM.

What about the “apparent Kd” value [2] of the same sequence?
The value was 15.4 nM.

For “GGAGCACGCACAGGAUAUCCGGCGGCGCUCGUCGGAGAAGGGUGACAUGAGGAUCACCCAUGUACGUGCAACCCAGUUUGAGAG”, which “apparent Kd” value [3] is on record?
Its value is 122 nM.

What about the “apparent Kd” value [4] of the same sequence?
Its value is 44.8 nM.

Which results are given for “AUGGAUACCACAGGAUAUACCUGGAAUAUCCAGGUAGAAGGGUGGUCCAUCCUAUGUAAAUACAUGAGGAUCACCCAUGUGUCC”?
apparent Kd [3]: 256 nM; apparent Kd [4]: 244 nM

How did the “apparent Kd” value [1] turn out when “GUAGAGUAAGGAUAUGCAGAAUAGGAUAGAAUGGAUAGAAUGCAGAAGGUACAUGAGGAUCACCCAUGUAAUGU” was run?
Its value is 19.8 nM.

And the “apparent Kd” value [2]?
The value was 21.6 nM.

For “CGUGCGUAUGUGAGGAUAUGCUGGUCCUUGGAUCAGCAGAAGGCACAUGAGGAUCACCCAUGUGGUGUCGUACU”, which “apparent Kd” value [1] is on record?
The value was 297 nM.

And the “apparent Kd” value [2]?
Its value is 19.2 nM.

With “GGAGCACACAUUAACAUGAGGAUCACCCAUGUCAAAAGACAUGAGGAUAUGGAUCCGAAAAGGAUCCAGAAGGCAUGGCGCUCC” as the sequence, how does the “apparent Kd” value [3] read?
The value was 103 nM.

What about the “apparent Kd” value [4] of the same sequence?
The value was 9.9 nM.

Which “apparent Kd” value [1] does the source give for “GCCAGUUAUGUAGGAUAUGCGAGGCGAGCCUGAGCAGAAGGACAUGAGGAUCACCCAUGUAUUGCGGUUUAUGUUCAGAUCGCU” here?
The value was 15.9 nM.

What about the “apparent Kd” value [2] of the same sequence?
The value was 18.2 nM.

“AGCAACAUGAGGAUCACCCAUGUUGGUUCGAAAACGGACUCACAGGAUAUGCGGCGUAAUCGCUCGCAGAAGGGUGCGUCCUCA” was tested. Which “apparent Kd” value [3] did it give?
The value was 14.1 nM.

And the “apparent Kd” value [4]?
Its value is 25.6 nM.

Which results are given for “GCAUGUAUAUAAGGAUAUGCAUCACUGAGAAAUUUAGUGAGGAAGAUCACAUGAGGAUCACCCAUGUAGAAGGUAUAUACGUGC”?
apparent Kd [1]: 8.23 nM; apparent Kd [2]: 53.2 nM

With “UUAAUUAAUUAAUUCCAGUUUACAUGAGGAUCACCCAUGUAUAAGGAUAUGCAGUGGAAUACACUGCAGAAGGUAUACAUCUGG” as the sequence, how does the “apparent Kd” value [1] read?
Its value is 18.4 nM.

And the “apparent Kd” value [2]?
The value was 35.8 nM.

What does the source list for “UUUAUAAAUUAGAAGGCGAGAUAAAAUACAAUAGACAUGAGGAUCACCCAUGUGUACCCAUGUUUUGAGGAUAUAGUCAUAUAU”?
apparent Kd [3]: 804 nM; apparent Kd [4]: 536 nM

What does the source list for “GUCAGCUCGUGAGGAUAUACAACACUGCUUCGGCAGUGUAUUAAGAUCACAUGAGGAUCACCCAUGUAGAAGGCGCGAGCUGAU”?
apparent Kd [1]: 13.3 nM; apparent Kd [2]: 243 nM

For “CUGGUUGUCGUAGGAUAUGUAGGAUAUUCCUACAUGAGGAUCACCCAUGUUCGCAUGGAAGAAGGACAGAAGGACGAUGACCAC”, which “apparent Kd” value [3] is on record?
The value was 930 nM.

What about the “apparent Kd” value [4] of the same sequence?
The value was 23.2 nM.

With “CGGGCGAGAGGAUAUACAUGAGGAUCACCCAUGUGUUUCCAGGCGGUAGCUGUCACGUGUAGAAGGUUUUCCGG” as the sequence, how does the “apparent Kd” value [1] read?
Its value is 18.4 nM.

And the “apparent Kd” value [2]?
Its value is 17.7 nM.

For “CCCGAGGAAGGAUAUACAUGAGGAUCACCCAUGUGCGUUGGGACUGGCGUAGUCUUCAGUAGAAGGUCCGCGCC”, which “apparent Kd” value [1] is on record?
The value was 18.5 nM.

And the “apparent Kd” value [2]?
The value was 17.5 nM.

How did the “apparent Kd” value [1] turn out when “CUGAGCUGAGGAUAUACAUGAGGAUCACCCAUGUGUUCGAGCUUGCGUACAGGCAGAUGUAGAAGGCAGUUCGG” was run?
The value was 26.7 nM.

And the “apparent Kd” value [2]?
Its value is 99.3 nM.

How did the “apparent Kd” value [3] turn out when “AUAUGAUAGAUAGGAUAUACAGAUAAAUAAUAAGUAGAAGGAUCAAAUGGAAAUUAUACAUGAGGAUCACCCAUGUUUUUGAAU” was run?
Its value is 29 nM.

And the “apparent Kd” value [4]?
The value was 22.4 nM.

“CACCGUUACCUAGGAUAUAGUACAUGAGGAUCACCCAUGUAAUAAAUGAGAAUUUCGGAUGUAUGCUAGAAGGAGGAAAUCGGC” was tested. Which “apparent Kd” value [1] did it give?
The value was 39 nM.

And the “apparent Kd” value [2]?
The value was 40.2 nM.

For “GGAGAUACAUGAGGAUCACCCAUGUAGGAUAUCGGGCAUAUAUAUGGCGAAAGCCAUAUAUAUGCCGAGAAGGGCGUACACACC”, which “apparent Kd” value [1] is on record?
The value was 8.12 nM.

And the “apparent Kd” value [2]?
The value was 7.62 nM.

Which “apparent Kd” value [3] does the source give for “GCGGAACAUGAGGAUCACCCAUGUGGAGGGUGUAAAGGAUAUUAUAGAGAGAAGGUAGGGUAAGAAGGUUGCUGGG” here?
The value was 843 nM.

What about the “apparent Kd” value [4] of the same sequence?
Its value is 763 nM.

What does the source list for “UUGUUAUAUGUAGGAUAUGCAUAUUAUUAUUAUGCAGAAGGACAUGAGGAUCACCCAUGUAUAUUGUUAUUAUAUAUUAUAUAU”?
apparent Kd [1]: 24.2 nM; apparent Kd [2]: 32.5 nM

How did the “apparent Kd” value [1] turn out when “UUAAUGACUGUGAGGAUAUCGGAUAGAUAGAUAUUCGAGAAGGUACAUGAGGAUCACCCAUGUGUGAUUAGAGA” was run?
The value was 245 nM.

What about the “apparent Kd” value [2] of the same sequence?
The value was 291 nM.

Which results are given for “GGUGCGUUUGUGAGGAUAUGCUGGUCCUUGGUUCAGCAGAAGGCACAUGAGGAUCACCCAUGUGGUGUCGUACC”?
apparent Kd [1]: 240 nM; apparent Kd [2]: 28 nM

Which “apparent Kd” value [1] does the source give for “CACACGAAAGUCGAACGAUGAUCCAGAAGGAGUAUAACAUGACAUGAGGAUCACCCAUGUGCCAACUAGGAUAUGGAUCAUGGG” here?
Its value is 86.3 nM.

And the “apparent Kd” value [2]?
The value was 15.1 nM.

Which results are given for “UUUUAACAUGAGGAUCACCCAUGUGAGGAUAUCGAAAUUUAUAUUAAUAUUAAUAAUUCGAGAAGGCACAUUUU”?
apparent Kd [1]: 142 nM; apparent Kd [2]: 137 nM

For “AGCUACGUUUCGUAGCAGUGUCAUCGAGAAGGCCCUGACAUGAGGAUCACCCAUGUUGUUACAUGGGAGGAUAUCGAUGAUACA”, which “apparent Kd” value [3] is on record?
The value was 12.6 nM.

And the “apparent Kd” value [4]?
The value was 4.9 nM.
